Experimental findings from ChEMBL document CHEMBL4811235, “Design, synthesis, biological evaluation and structure-activity relationship study of quinazolin-4(3H)-one derivatives as novel USP7 inhibitors” (Eur J Med Chem, 2021) are described below.

Assay [1] relates to MGC-803. Put plainly: Cytotoxicity against human MGC-803 cells incubated for 4 hrs by MTT assay. To be noted: for IC50: MGC-803, 4 h. In kind it is functional, cell-based. The gist of the method: (§1)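 MTT assay. Compounds were dissolved in DMSO and tested at […] in triplicate. Cells were incubated with MTT at 37 °C for 4 h, the medium was replaced with DMSO, and absorbance was read at 490 nm. IC50 values came from regression.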

Assay [2] has as its system BGC-823. Kind of assay: Cytotoxicity against human BGC-823 cells incubated for 4 hrs by MTT assay. Format: functional, cell-based. The gist of the method:
as §1

Assay [3] addresses T1, Ubiquitin carboxyl-terminal hydrolase 7 (Homo sapiens, UniProt Q93009). Put plainly: Inhibition of recombinant USP7 catalytic domain (unknown origin) using UbA10 as substrate incubated with substrate for 75 mins followed by compound addition and measured after 1 hr by TR-FRET assay relative to control. The arrangement: concentration or dose not given beside the values. Put shortly: (§2)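 TR-FRET deubiquitinase assay. The recombinant USP7 catalytic domain was mixed with compound (from 2.5 mM DMSO stocks) in 50 mM HEPES pH 7.5 with 0.01% Triton X-100 for 10 min at 25 °C. The substrate was GST- and biotin-tagged Ub-A10, incubated for 75 min at 37 °C. Streptavidin-d2/anti-GST-Eu detection reagents were then added for 1 h at 25 °C and the signal read at […]/em 665 nm. IC50 came from regression.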
Target sequence in this assay (Q93009 whole entry, looked up, the tested form may be a part): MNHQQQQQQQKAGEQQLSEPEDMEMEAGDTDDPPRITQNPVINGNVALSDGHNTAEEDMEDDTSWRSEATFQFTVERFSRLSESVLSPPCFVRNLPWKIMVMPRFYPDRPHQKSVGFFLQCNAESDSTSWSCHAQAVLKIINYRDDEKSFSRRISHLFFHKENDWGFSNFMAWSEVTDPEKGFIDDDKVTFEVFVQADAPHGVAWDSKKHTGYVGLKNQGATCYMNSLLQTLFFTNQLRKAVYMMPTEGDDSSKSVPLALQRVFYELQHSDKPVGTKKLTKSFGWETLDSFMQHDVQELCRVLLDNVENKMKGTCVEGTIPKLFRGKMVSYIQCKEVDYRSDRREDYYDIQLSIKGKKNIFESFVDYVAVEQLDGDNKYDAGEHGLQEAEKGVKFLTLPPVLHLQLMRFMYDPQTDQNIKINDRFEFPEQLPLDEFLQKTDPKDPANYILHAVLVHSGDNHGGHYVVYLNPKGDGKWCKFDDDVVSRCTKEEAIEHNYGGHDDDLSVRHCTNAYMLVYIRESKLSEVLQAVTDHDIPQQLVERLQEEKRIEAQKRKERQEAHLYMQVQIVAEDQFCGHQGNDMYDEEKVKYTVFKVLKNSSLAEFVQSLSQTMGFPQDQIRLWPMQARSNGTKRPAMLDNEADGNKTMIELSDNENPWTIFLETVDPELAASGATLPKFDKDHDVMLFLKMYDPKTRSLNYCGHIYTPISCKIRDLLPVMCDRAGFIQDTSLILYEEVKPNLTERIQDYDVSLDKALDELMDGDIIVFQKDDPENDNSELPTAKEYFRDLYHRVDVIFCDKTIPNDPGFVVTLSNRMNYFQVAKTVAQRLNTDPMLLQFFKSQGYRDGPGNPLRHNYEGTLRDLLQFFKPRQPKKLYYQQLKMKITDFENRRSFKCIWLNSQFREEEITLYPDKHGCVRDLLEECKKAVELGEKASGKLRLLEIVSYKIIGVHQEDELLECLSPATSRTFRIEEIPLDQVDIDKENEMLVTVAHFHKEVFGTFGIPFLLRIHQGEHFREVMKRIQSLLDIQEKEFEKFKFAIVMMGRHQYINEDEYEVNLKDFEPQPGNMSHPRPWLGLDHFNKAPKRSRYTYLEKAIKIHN

The target of assay [4] is T1, Ubiquitin carboxyl-terminal hydrolase 7. Put plainly: Inhibition of USP7 in human BGC-823 cells assessed as upregulation of p21 protein expression by Western blot analysis. Format: cell-based.
Target sequence in this assay (Q93009 whole entry, looked up, the tested form may be a part): as above
Assay [5] has the same target. Put plainly: Inhibition of recombinant USP7 catalytic domain (unknown origin) using UbA10 as substrate incubated with substrate for 75 mins followed by compound addition and measured after 1 hr by TR-FRET assay. Put shortly: as §2
Target sequence in this assay (Q93009 whole entry, the tested form may be a part): as the sequence (Q93009 whole entry, looked up, the tested form may be a part) above
Assay [6] has the same target. Kind of assay: Inhibition of USP7 in human MGC-803 cells assessed as decrease in MDM2 protein level by Western blot analysis. To be noted: time 0.5-7 hrs, TDE = time-dependent effect. In kind it is cell-based.
Target sequence in this assay (Q93009 whole entry, looked up, the tested form may be a part): as above
For assay [7] the target is unchanged. Put plainly: Inhibition of USP7 in human MGC-803 cells assessed as increase in p21 expression level at 2.5 to 10 uM by Western blot analysis. In kind it is cell-based. Particulars: dose 2.5-10 µM.
Target sequence in this assay (Q93009 whole entry, looked up, the tested form may be a part): as above
The test system of assay [8] is MGC-803. Put plainly: Induction of cell cycle arrest in human MGC-803 cells assessed as accumulation of cells at G0/G1 phase incubated for 72 hrs by propidium iodide staining based flow cytometry. In kind it is functional. Put shortly:
(§3)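 Cell cycle: MGC-803 cells were treated with various compound concentrations for 72 h, harvested, washed in PBS at 4 °C, and stained with a commercial PI cell-cycle kit following its instructions. DNA content was analysed by flow cytometry.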

Assay [9] concerns MGC-803. Put plainly: Cytotoxicity against human MGC-803 cells at 50 uM incubated for 4 hrs by MTT assay relative to control. In kind it is functional.
The target in assay [10] is T1, Ubiquitin carboxyl-terminal hydrolase 7. Put plainly: Inhibition of USP7 in human MGC-803 cells assessed as increase in p53 expression level at 2.5 to 10 uM by Western blot analysis. Format: cell-based. Particulars: dose 2.5-10 µM.
Target sequence in this assay (Q93009 whole entry, looked up, the tested form may be a part): as above
For assay [11], the system named is BGC-823. Kind of assay: Cytotoxicity against human BGC-823 cells at 50 uM incubated for 4 hrs by MTT assay relative to control. In kind it is functional.
Assay [12] deals with T1, Ubiquitin carboxyl-terminal hydrolase 7. Put plainly: Binding affinity to recombinant USP7 (208 to 560 residues) (unknown origin) assessed as dissociation constant by biolayer interferometry.
Target sequence in this assay (Q93009 whole entry, the tested form may be a part): as the sequence (Q93009 whole entry, looked up, the tested form may be a part) above
Assay [13] has as its system MGC-803. Kind of assay: Induction of cell cycle arrest in human MGC-803 cells assessed as accumulation of cells at S phase incubated for 72 hrs by propidium iodide staining based flow cytometry. In kind it is functional. The gist of the method:
as §3

Assay [14] addresses T1, Ubiquitin carboxyl-terminal hydrolase 7. Kind of assay: Inhibition of N-terminal His-FLAG-tagged human USP7 (2 to 1102 residues) expressed in baculovirus infected Sf9 cells using Ub-AMC as substrate preincubated with enzyme for 40 mins followed by substrate addition for 30 mins by fluorescence plate reader analysis. Put shortly:
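USP7 activity with a commercial Ub-AMC inhibitor screening kit. Compound working solutions were made in 1X buffer containing 6.5 mM DTT. USP7 was added and preincubated for 40 min at 25 °C. Ub-AMC, diluted 800-fold, was added for 30 min at 25 °C. Fluorescence was read at ex 360/em 460 nm, and IC50 came from regression.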
Target sequence in this assay (Q93009 whole entry, the tested form may be a part): as the sequence (Q93009 whole entry, looked up, the tested form may be a part) above

Assay [15] concerns MGC-803. Put plainly: Inhibition of colony formation in human MGC-803 cells after 7 days by crystal violet staining based assay. Format: functional, cell-based. To be noted: time 7.0 day. The gist of the method:
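Clonogenic assay: MGC-803 cells in log phase were seeded at 200 cells per well, allowed to attach for 12 h at 37 °C in 5% CO2, then exposed to the indicated concentrations or to DMSO for 7 days. Colonies were fixed with 4% paraformaldehyde and stained with 0.1% crystal violet for 15 min.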

Activity calls are given as the source filed them. The calls are words filed in the database; no cut-off is given here.

Take `O=C(c1cccc(Cl)c1Cl)N1CCC(O)(Cn2cnc3cc(Cl)ccc3c2=O)CC1`: in the assay on MGC-803 [1], the outcome was Active.
On to `O=C(c1ccc(O)cc1)N1CCC(O)(Cn2cnc3cc(Cl)ccc3c2=O)CC1`, for which the result in the assay on BGC-823 [2] and in the assay on MGC-803 [1] was Active.
`O=C(c1ccc([N+](=O)[O-])cc1)N1CCC(O)(Cn2cnc3cc(Cl)ccc3c2=O)CC1`: in [3], the inhibition was found to be 58.3%.
For `CC(CC(=O)N1CCC(O)(Cn2cnc3cc(NCCN4CCCC4)ccc3c2=O)CC1)c1ccccc1` (stereo not given), in assay [4], the inhibition result was “Dose-Dependent Effect”.
For the compound `CC(CC(=O)N1CCC(O)(Cn2cnc3cc(Cl)ccc3c2=O)CC1)c1ccccc1` (stereo not given), in assay [5], the IC50 is 6.79 µM.
`O=C(c1ccccn1)N1CCC(O)(Cn2cnc3cc(Cl)ccc3c2=O)CC1`: in [3], the inhibition was under 50%. In addition, the IC50 in [5] was over 50 µM.
In the case of `O=C(Cc1ccc(C(F)(F)F)cc1)N1CCC(O)(Cn2cnc3cc(Cl)ccc3c2=O)CC1`, the 50% inhibitory concentration (IC50) in [5] is over 50 µM.
Regarding `O=C(COc1ccccc1)N1CCC(O)(Cn2cnc3cc(Cl)ccc3c2=O)CC1`, the inhibition in [3] amounted to 22.7%.
Turning to `O=C(Cc1cccc2ccccc12)N1CCC(O)(Cn2cnc3cc(Cl)ccc3c2=O)CC1`, the IC50 in assay [5] is over 50 µM.
As for `Nc1cc(Cl)ccc1C(=O)N1CCC(O)(Cn2cnc3cc(Cl)ccc3c2=O)CC1`, the inhibition in assay [3] came to 46.5%. In addition, the outcome in the assay on MGC-803 [1] was Active.
Take `O=C(COc1cccc2ccccc12)N1CCC(O)(Cn2cnc3cc(Cl)ccc3c2=O)CC1`: the inhibition in assay [3] amounted to 9.83%. For the same compound, the result in the assay with BGC-823 [2] and in the assay on MGC-803 [1] was Active.
`O=C(CCc1ccccc1)N1CCC(O)(Cn2cnc3cc(NCCN4CCCC4)ccc3c2=O)CC1`: the inhibition result in assay [6] was “Tde”. The inhibition entry (in [7]; in [10]; in the assay on MGC-803 [15]) was “Active” each time. In addition, the result in the assay on MGC-803 [8] and in the assay on MGC-803 [13] was Active. For the same compound, the inhibition at 50 µM with MGC-803 [9] is 31%; with BGC-823 [11] it was 28.4%. Also, the Kd in assay [12] amounted to 77 µM. For the same compound, the IC50 in [14] came out at 5.05 µM; in [5], 4.86 µM.
Consider `O=C(/C=C/c1ccccc1)N1CCC(O)(Cn2cnc3cc(Cl)ccc3c2=O)CC1`, for which the inhibition in assay [3] was 32.6%.
Consider `O=C(CCc1ccccc1)N1CCC(O)(Cn2cnc3cc(NCCO)ccc3c2=O)CC1`, for which, in [5], the IC50 came to 16.4 µM.
For `O=C(c1ccccc1)N1CCC(O)(Cn2cnc3cc(Cl)ccc3c2=O)CC1`, in assay [3], the inhibition came to 18.6%.
`O=C(CCc1ccccc1)N1CCC(O)(Cn2cnc3cc(Cl)ccc3c2=O)CC1`: the inhibition at 50 µM stood at 31.4% in the assay with MGC-803 [9] and 8.45% with BGC-823 [11]. Also, the IC50 in assay [5] stood at 23.1 µM. Also, the result with BGC-823 [2] and with MGC-803 [1] was inactive.
Regarding `O=C(CCc1ccccc1)N1CCC(O)(Cn2cnc3cc(NCc4ccccc4Cl)ccc3c2=O)CC1`, the inhibition at 50 µM with MGC-803 [9] is 86.7%; with BGC-823 [11] it was 58.2%. Further, the inhibition in assay [3] is 49.1%. In addition, the IC50 with BGC-823 [2] (BGC-823, 4 h) worked out at 43.1 µM; in the assay with MGC-803 [1] it was 29.7 µM.
Consider `O=C(c1cccc(Br)c1)N1CCC(O)(Cn2cnc3cc(Cl)ccc3c2=O)CC1`, for which, in assay [3], the inhibition stood at 42.2%.
Consider `Cc1ccc(S(=O)(=O)N2CCC(O)(Cn3cnc4cc(Cl)ccc4c3=O)CC2)cc1`, for which the inhibition in assay [3] is 0.8%.
In the assay with BGC-823 [11], `O=C(CCc1ccccc1)N1CCC(O)(Cn2cnc3cc(NCCc4ccccc4)ccc3c2=O)CC1` yielded an inhibition at 50 µM of 54%. Besides, the IC50 was found to be 15.3 µM in [5] and 32.1 µM with MGC-803 [1]. Also, the outcome in the assay with BGC-823 [2] was Active.
`O=C(c1ccccc1[N+](=O)[O-])N1CCC(O)(Cn2cnc3cc(Cl)ccc3c2=O)CC1`: the inhibition in assay [3] stood at 4.29%.
For `CC(CC(=O)N1CCC(O)(Cn2cnc3cc(NCCN(C)C)ccc3c2=O)CC1)c1ccccc1` (stereo not given), the inhibition result in assay [4] was “Dose-Dependent Effect”. The values for the IC50 in [14] and in assay [5] were 0.595 µM and 1.54 µM, respectively.
For the compound `O=C(CCc1ccccc1)N1CCC(O)(Cn2cnc3cc(Br)ccc3c2=O)CC1`, the IC50 in assay [5] is 27.4 µM.
As to `O=C(CCc1ccccc1)N1CCC(O)(Cn2cnc3cc(NCc4ccc(Cl)cc4)ccc3c2=O)CC1`, in assay [3], the inhibition was 49.9%.
`Nc1cc(Br)ccc1C(=O)N1CCC(O)(Cn2cnc3cc(Cl)ccc3c2=O)CC1`: the inhibition at 50 µM in the assay with BGC-823 [11] was found to be 52%. Moreover, the values for the IC50 (in assay [5]; in the assay on MGC-803 [1]) were 46.3 µM and 30 µM, respectively. In addition, the outcome in the assay on BGC-823 [2] was Active.
Turning to `O=C(c1cccnc1)N1CCC(O)(Cn2cnc3cc(Cl)ccc3c2=O)CC1`, in assay [3], the inhibition was under 50%. In addition, in assay [5], the IC50 was over 50 µM.
For `COc1ccccc1CNc1ccc2c(=O)n(CC3(O)CCN(C(=O)CCc4ccccc4)CC3)cnc2c1`, in [3], the inhibition came out at 45.9%.
As for `O=C(c1ccc[nH]1)N1CCC(O)(Cn2cnc3cc(Cl)ccc3c2=O)CC1`, the inhibition in assay [3] is under 50%. The IC50 in assay [5] was over 50 µM.
As for `O=C(CCc1ccccc1)N1CCC(O)(Cn2cnc3cc(NCCN4CCCCC4)ccc3c2=O)CC1`, in assay [5], the half-maximal inhibitory concentration (IC50) stood at 37 µM.
In the case of `CN(C)CCNc1ccc2c(=O)n(CC3(O)CCN(C(=O)CCc4ccccc4)CC3)cnc2c1`, in assay [4], the inhibition entry is “Dose-Dependent Effect”. Besides, the IC50 in [5] was 5.98 µM.
Turning to `O=C(CCc1ccccc1)N1CCC(O)(Cn2cnc3cc(NCc4ccco4)ccc3c2=O)CC1`, in assay [5], the IC50 was 9.8 µM.
